Test results reported in ChEMBL document CHEMBL1138995, “Triaminotriazine DNA helicase inhibitors with antibacterial activity” (Bioorg Med Chem Lett, 2006).
In brackets after ≈: the same amount, converted by molar mass. Activity calls are given as the source filed them. The rule behind the calls is not given here.

Tests used:
Replicative DNA helicase = target: T1, Replicative DNA helicase (Pseudomonas aeruginosa (strain ATCC 15692 / PAO1 / 1C / PRS 101 / LMG12228), UniProt Q9HUN3); experiment: Inhibition of Pseudomonas aeruginosa DnaB helicase
T1 sequence (Q9HUN3 whole entry): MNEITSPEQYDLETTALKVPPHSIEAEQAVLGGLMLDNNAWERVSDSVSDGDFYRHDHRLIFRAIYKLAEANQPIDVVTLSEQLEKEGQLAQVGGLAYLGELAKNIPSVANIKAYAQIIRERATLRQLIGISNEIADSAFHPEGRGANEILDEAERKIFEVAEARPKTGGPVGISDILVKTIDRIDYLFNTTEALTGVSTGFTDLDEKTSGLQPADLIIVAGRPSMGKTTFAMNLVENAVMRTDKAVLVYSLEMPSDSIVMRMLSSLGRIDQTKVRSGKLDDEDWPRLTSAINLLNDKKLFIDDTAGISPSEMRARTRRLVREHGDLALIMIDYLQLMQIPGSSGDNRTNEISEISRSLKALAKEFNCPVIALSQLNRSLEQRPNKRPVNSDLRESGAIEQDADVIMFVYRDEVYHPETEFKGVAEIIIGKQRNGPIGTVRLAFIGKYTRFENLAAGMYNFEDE

Escherichia coli = experiment: Antibacterial activity against tolC deficient Escherichia coli LBB925; assay type: functional
Procedure, shortened: (§1)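 MIC by broth dilution following NCCLS standard M7-A4 for aerobically growing bacteria, reported in µg/mL. Strains were S. aureus RN4220, tolC-deficient hypersusceptible E. coli LBB925, and permeability-barrier-deficient P. aeruginosa Z61.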

HeLa [1] = experiment: Cytotoxicity against HeLa cells by MTS assay at 25 uM measured as percentage survival; assay type: functional, Homo sapiens
Procedure, shortened: (§2)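 HeLa cells were exposed to the compound at three concentrations (12.5, 25 and 50 µM). Viability was read by MTS assay and expressed as % survival.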

Pseudomonas aeruginosa = experiment: Antibacterial activity against permeability barrier deficient Pseudomonas aeruginosa Z61; assay type: functional; procedure, shortened: as §1
HeLa [2] = experiment: Cytotoxicity against HeLa cells by MTS assay at 12.5 uM measured as percentage survival; assay type: functional, Homo sapiens; procedure, shortened: as §2
HeLa [3] = experiment: Cytotoxicity against HeLa cells by MTS assay at 50 uM measured as percentage survival; assay type: functional, Homo sapiens; procedure, shortened: as §2
Staphylococcus aureus [4] = experiment: Antibacterial activity against Staphylococcus aureus RN4220; assay type: functional; procedure, shortened: as §1
Staphylococcus aureus [5] = experiment: Antibacterial activity against Staphylococcus aureus infected in mouse at 0.2 mL; assay type: functional, organism-based

SMILES	IC50 (Replicative DNA helicase)	MIC (Escherichia coli)	MIC (Pseudomonas aeruginosa)	MIC (Staphylococcus aureus [4])	Activity (HeLa [1])	Activity (HeLa [2])	Activity (HeLa [3])	Activity (Staphylococcus aureus [5])
Clc1cccc(Nc2nc(Nc3cccc(Cl)c3)nc(Nc3cccc(Cl)c3)n2)c1	31 µM	> 128 µg/mL	> 128 µg/mL	> 128 µg/mL	83%	74%	64%	
CC(=O)c1ccc(Nc2nc(Nc3ccc(Br)cc3)nc(Nc3ccc(Br)cc3)n2)cc1	6 µM	> 64 µg/mL	> 64 µg/mL	> 64 µg/mL				
O=[N+]([O-])c1ccc(Nc2nc(NCCN3CCOCC3)nc(Nc3ccc(Cl)cc3)n2)cc1	5 µM	> 128 µg/mL	> 128 µg/mL	4 µg/mL (≈ 8.49 µM)	19%	78%	10%	inactive
Clc1ccc(Nc2nc(NCCN3CCOCC3)nc(Nc3ccccc3)n2)cc1	65 µM	16 µg/mL (≈ 37.6 µM)	> 128 µg/mL	64 µg/mL (≈ 150 µM)	74%	98%	14%	
c1ccc(Nc2nc(NCCN3CCOCC3)nc(Nc3ccccc3)n2)cc1	> 100 µM							
Fc1ccc(Nc2nc(NCCN3CCOCC3)nc(Nc3ccc(F)c(F)c3)n2)cc1F	19 µM	16 µg/mL (≈ 34.5 µM)	> 128 µg/mL	16 µg/mL (≈ 34.5 µM)	91%	101%	47%	

Continued, in another order:

IC50 (Replicative DNA helicase)	MIC (Escherichia coli)	MIC (Pseudomonas aeruginosa)	MIC (Staphylococcus aureus [4])	SMILES	Activity (HeLa [1])	Activity (HeLa [2])	Activity (HeLa [3])	Activity (Staphylococcus aureus [5])
> 100 µM				COc1ccc(Nc2nc(NCCN3CCOCC3)nc(Nc3ccc(OC)cc3)n2)cc1				
6 µM	> 128 µg/mL	> 128 µg/mL	> 128 µg/mL	Fc1ccc(Nc2nc(Nc3ccc(F)c(F)c3)nc(N3CCN(Cc4ccccc4)CC3)n2)cc1F	99%	96%	97%	
> 100 µM				Fc1ccc(Nc2nc(NCCN3CCOCC3)nc(Nc3ccc(F)cc3)n2)cc1				
23 µM	32 µg/mL (≈ 74.9 µM)	> 128 µg/mL	64 µg/mL (≈ 150 µM)	OCCN1CCN(c2nc(Nc3ccc(F)cc3)nc(Nc3ccc(F)cc3)n2)CC1	104%	101%	51%	
5 µM	> 128 µg/mL	> 128 µg/mL	> 128 µg/mL	Fc1ccc(Nc2nc(Nc3ccc(F)c(F)c3)nc(N3CCN(CCOc4ccccc4)CC3)n2)cc1F	100%	97%	99%	
18 µM	16 µg/mL (≈ 34.5 µM)	> 128 µg/mL	16 µg/mL (≈ 34.5 µM)	OCCN1CCN(c2nc(Nc3ccc(F)c(F)c3)nc(Nc3ccc(F)c(F)c3)n2)CC1	91%	80%	47%	
20 µM	> 128 µg/mL	> 128 µg/mL	4 µg/mL (≈ 8.69 µM)	Clc1ccc(Nc2nc(NCCN3CCOCC3)nc(Nc3ccc(Cl)cc3)n2)cc1	90%	103%	6%	inactive
22 µM	16 µg/mL (≈ 40.3 µM)	> 128 µg/mL	32 µg/mL (≈ 80.5 µM)	CN1CCN(c2nc(Nc3ccc(F)cc3)nc(Nc3ccc(F)cc3)n2)CC1	64%	100%	11%	
5 µM	> 128 µg/mL	> 128 µg/mL	4 µg/mL (≈ 8.41 µM)	CC(C)CN1CCN(c2nc(Nc3ccc(F)c(F)c3)nc(Nc3ccc(F)c(F)c3)n2)CC1	99%	99%	86%	
